Bioassay records (PubChem BioAssay)
The sample as a whole holds a higher share of hits than the screen did.
Pf Dd2 growth – blocks growth of Plasmodium falciparum Dd2 parasites. actives 2.3% (n = 94,000). AID 1159554. P. falciparum Dd2 growth, SYBR Green, 72 h; stronger effect = lower value. activity change, % at 10 µM; in the data active means activity change below about -80%
GASC1 inh – KDM4C (human) demethylase inhibition; AID 720574; Q9H3R0; actives 0.15% (n = 96,000); inhibition, % at 12.5 µM; GST-KDM4C 2-372, H3K9me3 peptide, LANCE TR-FRET;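 active means mean replicate inhibition above about 25%, with at least 55% of replicates also reaching it, limit read from the data, passing the limit was not always enough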
Target sequence (Q9H3R0 2-372 limits assumed): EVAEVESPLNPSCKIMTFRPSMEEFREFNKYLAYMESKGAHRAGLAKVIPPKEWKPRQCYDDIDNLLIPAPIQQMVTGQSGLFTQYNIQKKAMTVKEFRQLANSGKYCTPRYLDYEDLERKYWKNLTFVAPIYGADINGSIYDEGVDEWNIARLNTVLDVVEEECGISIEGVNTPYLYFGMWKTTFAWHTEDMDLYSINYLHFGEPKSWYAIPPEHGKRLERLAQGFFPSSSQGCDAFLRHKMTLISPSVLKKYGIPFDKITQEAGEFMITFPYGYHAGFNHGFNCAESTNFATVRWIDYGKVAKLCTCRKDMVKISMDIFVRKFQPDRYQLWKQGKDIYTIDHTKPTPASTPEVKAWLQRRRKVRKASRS
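System: N-terminal GST-fused human GASC-1 (KDM4C) fragment, residues 2-372 / Amount: 10 nM GST-KDM4C in enzyme reaction / Also added: H3K9me3 peptide with Fe(II)/2OG / Times: 30 min demethylation and 1 h detection at room temperature / Signal: LANCE TR-FRET / Read-out basis: Fall in 671/618 emission ratio as inhibition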
IDH1 R132H inh – inhibitors of human IDH1 R132H. AID 624101. O75874. inhibition, % at 10 µM. IDH1 R132H reductase, diaphorase/resazurin fluorescence, 60 min. actives 0.18% (n = 70,000); in the data active means inhibition above about 34%
Each line names hits and unclear results; the compound was inactive in the other large screens.

Cc1noc(C)c1NC(=O)Nc1ccc2c(c1)C(=O)N([C@@H](C)CO)C[C@H](C)[C@H](CN(C)C)OCCCC[C@H](C)O2	none
C[C@H](NC(=O)C[C@H]1C[C@H]2c3cc(NC(=O)CC4CC4)ccc3O[C@H]2[C@H](CO)O1)c1ccccc1	none
C[C@@H]1CCCCO[C@H](CN(C)C(=O)Nc2ccc(F)cc2)[C@H](C)CN([C@H](C)CO)C(=O)c2cc(NS(=O)(=O)c3ccc(F)cc3)ccc2O1	Pf Dd2 growth -87 (no result: IDH1 R132H inh)
C[C@H](NC(=O)C[C@@H]1CC[C@@H]2[C@H](COC[C@H](O)CN2Cc2ccc(C(F)(F)F)cc2)O1)c1ccccc1	none (no result: IDH1 R132H inh)
N#C[C@@H]1[C@H](c2ccccc2/C=C/c2ccccc2)[C@H](CO)N1S(=O)(=O)c1ccc(F)cc1	Pf Dd2 growth -90.8 (no result: IDH1 R132H inh)
C[C@@H]1CN([C@@H](C)CO)C(=O)Cc2cc(NS(=O)(=O)c3ccc(F)cc3)ccc2O[C@H]1CN(C)Cc1ccc(C(=O)Nc2ccccc2N)cc1	none
C[C@@H]1CCCCO[C@H](CN(C)C(=O)Nc2ccc(C(F)(F)F)cc2)[C@H](C)CN([C@@H](C)CO)C(=O)c2cc(NS(=O)(=O)c3cccs3)ccc2O1	Pf Dd2 growth inconclusive
C[C@@H]1CCCCO[C@H](CN(C)C(=O)Nc2ccc(F)cc2)[C@@H](C)CN([C@H](C)CO)C(=O)c2cc(NS(=O)(=O)c3cccs3)ccc2O1	none
C[C@H](CO)N1C[C@H](C)[C@H](CN(C)Cc2ccc(C(=O)Nc3ccccc3N)cc2)Oc2ccc(NS(=O)(=O)c3ccc(Cl)cc3)cc2CC1=O	Pf Dd2 growth -83 (no result: IDH1 R132H inh)
COc1ccc(NC(=O)Nc2cccc3c2O[C@@H](CN(C)Cc2ccc(Cl)c(Cl)c2)[C@H](C)CN([C@H](C)CO)C3=O)cc1	none (no result: IDH1 R132H inh)
C[C@H](CO)N1C[C@H](C)[C@H](CN(C)Cc2ccccc2)Oc2c(NC(=O)CCCCCC(=O)Nc3ccccc3N)cccc2C1=O	none (no result: IDH1 R132H inh)
COc1ccc2c3c([nH]c2c1)[C@H](CO)N(C(=O)Nc1cccc(F)c1)CC31CN(S(=O)(=O)c2cccc(C)c2)C1	none (no result: IDH1 R132H inh)
CCCC(=O)Nc1ccc2c(c1)OC[C@@H](C)N(C(=O)Cc1ccccn1)C[C@@H](C)[C@H](OC)CN(C)C2=O	none
O=C(Nc1ccccc1F)N[C@H]1CC[C@H](CCNC(=O)C2CCCC2)O[C@H]1CO	none
C[C@@H]1CN([C@H](C)CO)C(=O)c2cccc(NC(=O)CCCCCC(=O)Nc3ccccc3N)c2O[C@H]1CN(C)S(=O)(=O)c1ccc(Cl)cc1	none (no result: IDH1 R132H inh)
CCNC(=O)C[C@H]1CC[C@@H]2[C@H](COC[C@H](O)CN2C(=O)Nc2cccc(OC)c2)O1	none (no result: IDH1 R132H inh)
C[C@H](CO)N1C[C@H](C)[C@H](CN(C)C(=O)Nc2cccc3ccccc23)OCCCC[C@H](C)Oc2ccc(NC(=O)Nc3ccc(F)cc3)cc2C1=O	none
O=C(Cc1ccccc1)N1CC(=O)N2[C@H](CO)[C@H](c3ccc(C#CCc4ccccc4)cc3)[C@H]2C1	Pf Dd2 growth -89 (no result: IDH1 R132H inh)
C[C@H]1CN([C@@H](C)CO)C(=O)c2cccc(NS(=O)(=O)c3ccccc3)c2O[C@H]1CN(C)C(=O)NC1CCCCC1	none
COc1ccc2c3c([nH]c2c1)[C@H](CO)N(CC1CC1)CC31CCN(S(=O)(=O)c2cccc(F)c2)CC1	Pf Dd2 growth -90 (no result: IDH1 R132H inh)
Cc1ccc(S(=O)(=O)Nc2ccc3c(c2)C(=O)N([C@H](C)CO)C[C@@H](C)[C@H](CN(C)C(=O)Nc2cccc4ccccc24)OCCCC[C@@H](C)O3)cc1	none (no result: IDH1 R132H inh)
COc1ccccc1NC(=O)N1CCCCN2[C@@H](CO)[C@@H](c3ccc(-c4cccc(C)c4)cc3)[C@@H]2C1	Pf Dd2 growth -83 (no result: IDH1 R132H inh)
COc1ccc2c3c([nH]c2c1)[C@H](CO)N(Cc1ccccc1Cl)CC31CCN(C(C)=O)CC1	Pf Dd2 growth -89 (no result: IDH1 R132H inh)
O=C(C1CCC1)N1CC(=O)N2[C@H](CO)[C@H](c3ccc(C#CCc4ccccc4)cc3)[C@H]2C1	none (no result: IDH1 R132H inh)
COc1ccc(NC(=O)N(C)C[C@H]2OCc3ccccc3-c3c(n(C)c4ccccc34)C(=O)N([C@H](C)CO)C[C@H]2C)c(OC)c1	none
C[C@@H]1CN([C@@H](C)CO)C(=O)c2cc(NS(=O)(=O)c3ccccc3)ccc2O[C@@H](C)CCCCO[C@@H]1CN(C)S(=O)(=O)c1ccc(Cl)cc1	Pf Dd2 growth -85 (no result: IDH1 R132H inh)
COc1ccc2c3c([nH]c2c1)[C@@H](CO)N(Cc1ccccc1Cl)CC31CCN(C(=O)C2CC2)CC1	Pf Dd2 growth -87 (no result: IDH1 R132H inh)
C[C@H]1CCCCO[C@H](CN(C)S(=O)(=O)c2ccc(Cl)cc2)[C@@H](C)CN([C@@H](C)CO)C(=O)c2cc(NS(=O)(=O)c3ccccc3)ccc2O1	Pf Dd2 growth -90
CN1C(=O)c2cc(NC(=O)c3ccccc3)ccc2OC[C@H]2O[C@H](CC(=O)NC3CCCC3)CC[C@H]21	none (no result: IDH1 R132H inh)
COc1ccc2c3c([nH]c2c1)[C@@H](CO)N(Cc1ccc(F)cc1)CC31CN(Cc2ccccn2)C1	Pf Dd2 growth inconclusive (no result: IDH1 R132H inh)
COC(=O)/C=C/c1cc(O)ccc1O	IDH1 R132H inh 89 (no result: Pf Dd2 growth, GASC1 inh)
COc1cccc(CN2CC3(CCN(Cc4ccccn4)CC3)c3c([nH]c4cc(OC)ccc34)[C@H]2CO)c1	Pf Dd2 growth -83.5 (no result: IDH1 R132H inh)
C[C@@H]1CN([C@@H](C)CO)C(=O)c2cc(NC(=O)Nc3cccc4ccccc34)ccc2O[C@@H](C)CCCCO[C@@H]1CN(C)C	Pf Dd2 growth -87
C[C@@H]1CN([C@H](C)CO)C(=O)c2cc(NC(=O)c3ccccc3)ccc2O[C@@H](C)CCCCO[C@@H]1CN(C)S(=O)(=O)c1ccc(F)cc1	Pf Dd2 growth -85 (no result: IDH1 R132H inh)
C[C@H](CO)N1C[C@H](C)[C@@H](CN(C)Cc2ccc(C(=O)Nc3ccccc3N)cc2)Oc2ccc(NS(=O)(=O)c3ccc(F)cc3)cc2CC1=O	Pf Dd2 growth inconclusive
C[C@H](CO)N1C[C@H](C)[C@H](CN(C)C(=O)Nc2ccc(C(F)(F)F)cc2)OCCCC[C@H](C)Oc2ccc(NC(=O)Nc3ccc4c(c3)OCO4)cc2C1=O	none
O=C(c1cnccn1)N1CC(=O)N2[C@@H](CO)[C@@H](c3ccc(C#CCc4ccccc4)cc3)[C@@H]2C1	Pf Dd2 growth -83 (no result: IDH1 R132H inh)
C[C@H]1CN([C@@H](C)CO)C(=O)c2cccc(NC(=O)NC3CCCCC3)c2O[C@H]1CN(C)Cc1ccc(C(F)(F)F)cc1	none (no result: IDH1 R132H inh)
C[C@@H]1CN([C@@H](C)CO)C(=O)Cc2cc(NS(C)(=O)=O)ccc2O[C@@H]1CN(C)Cc1ccc(C(=O)Nc2ccccc2N)cc1	none
N#C[C@@H]1[C@H](c2ccccc2/C=C/c2ccccc2)[C@H](CO)N1S(=O)(=O)c1cccc(F)c1	none (no result: IDH1 R132H inh)
C[C@@H]1CCCCO[C@@H](CN(C)C(=O)Nc2cccc3ccccc23)[C@@H](C)CN([C@@H](C)CO)C(=O)c2cc(NC(=O)Nc3ccc(C(F)(F)F)cc3)ccc2O1	Pf Dd2 growth -91
C[C@H]1CN([C@@H](C)CO)C(=O)Cc2cc(NS(=O)(=O)c3ccc(Cl)cc3)ccc2O[C@@H]1CN(C)Cc1ccc(C(=O)Nc2ccccc2N)cc1	Pf Dd2 growth -85
